Assay outcomes from PubChem BioAssay.
Only some compounds are listed: those with a hit (about 1.9% of all), similar ones and a draw of the others.
SR-BI DiI inh – inhibitors of SR-BI mediated HDL lipid uptake, primary screen, ldlA[mSR-BI] cells, fluorescence, single point; inhibition, % at 12.5 µM; 320,000 compounds, 0.96% hits; Scavenger receptor class B member 1 (Mus musculus), Q61009; ldlA[mSR-BI] CHO cells, DiI-HDL uptake fluorescence, 3 h;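 active means mean replicate inhibition of at least 70% and a set share of replicates each scoring 70 or more; inconclusive means meets just one of the two criteria; inactive means fails both criteria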;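 further: 0% = median of neutral control wells and 100% = median of positive control wells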
Rin1-Abl PPI inh – inhibitors of Rin1-Abl protein binding, primary screen, biochemical, TR-FRET; Tyrosine-protein kinase ABL1 (Homo sapiens) + Ras and Rab interactor 1 (Homo sapiens), …; inhibition, % at 7.35 µM; 360,000 compounds, 0.4% hits; AID 588664, 2011; in the data active means inhibition above about 5%, passing the limit was not always enough
SR-BI uptake up – activators of SR-BI mediated DiI-HDL uptake, primary screen, ldlA[mSR-BI] CHO cells, DiI fluorescence; 3 h; 100 = double the neutral-control signal; activation, % at 12.5 µM; 320,000 compounds, 0.096% hits; AID 504775, 2011;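 active means mean replicate activation of at least 60% and every replicate at or above 60%; inconclusive means mean or all-replicate condition met, but not both; inactive means mean below 60% and not all replicates reaching 60%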;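 further: 0% = median plate neutral-control signal and 100% = twice that signal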
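Material: SR-BI-overexpressing, LDLR-lacking CHO cells | Dosing: Single compound concentration, delivered by pin transfer | Probe or stimulus: Labelled HDL, 10 µg/mL | Signal: Bottom-read cell fluorescence after medium removal, ex 550/em 595 nm | Schedule: 3 h, 37 °C | Evaluation: HDL uptake via cellular fluorescence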
GRK2 aptamer HTS – compounds blocking aptamer binding on GRK2 – biochemical, human GRK2, bead flow cytometry, HTS, primary screen; FAM-aptamer displacement from GRK2; Beta-adrenergic receptor kinase 1 (Homo sapiens), P25098; AID 488847, 2010; 330,000 compounds, 0.59% hits; inhibition of aptamer binding, % at 10 µM;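 active means inhibition of aptamer binding above 40%, roughly 3 SD of noise, on plates passing a quality check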;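 further: median bead fluorescence of bound FAM aptamer so fluorescent compounds give negative values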
Target sequence (P25098 whole entry, looked up): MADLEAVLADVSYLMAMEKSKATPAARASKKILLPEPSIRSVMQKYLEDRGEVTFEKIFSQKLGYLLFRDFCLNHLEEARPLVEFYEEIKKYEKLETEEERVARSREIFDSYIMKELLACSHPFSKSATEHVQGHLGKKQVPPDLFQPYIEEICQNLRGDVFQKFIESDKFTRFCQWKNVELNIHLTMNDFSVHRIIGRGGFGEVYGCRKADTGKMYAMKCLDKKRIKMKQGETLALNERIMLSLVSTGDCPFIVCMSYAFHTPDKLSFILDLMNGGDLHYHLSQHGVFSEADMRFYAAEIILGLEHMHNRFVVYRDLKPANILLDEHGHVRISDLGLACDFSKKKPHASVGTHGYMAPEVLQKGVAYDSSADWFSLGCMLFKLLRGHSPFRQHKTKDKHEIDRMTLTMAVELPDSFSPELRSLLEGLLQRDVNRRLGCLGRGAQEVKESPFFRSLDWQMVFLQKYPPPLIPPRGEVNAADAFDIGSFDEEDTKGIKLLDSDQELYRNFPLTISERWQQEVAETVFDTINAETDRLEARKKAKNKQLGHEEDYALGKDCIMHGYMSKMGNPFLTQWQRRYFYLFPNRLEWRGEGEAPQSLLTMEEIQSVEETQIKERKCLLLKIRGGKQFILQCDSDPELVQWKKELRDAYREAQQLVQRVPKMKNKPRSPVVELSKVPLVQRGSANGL
DiI quencher – DiI fluorescence quenching in cell-free counter-screen; shares compounds with SR-BI DiI inh; cell-free DiI-HDL fluorescence quenching, 30 min; AC50, µM (doses to about 35 µM), for inactives: top-dose activity change, negative = quenching; 470 compounds, 20% hits; AID 540326;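 active means quenching, a falling signal, with AC50 below a set limit tied to the top valid dose, actives reach about 32 µM in these data; inconclusive means no clear call, values can overlap the other calls; inactive means rising signal, and the rest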
* hit, by the source's call; i = inactive; u = inconclusive; x = not tested or not shown.

SMILES	SR-BI DiI inh	Rin1-Abl PPI inh	SR-BI uptake up	GRK2 aptamer HTS	DiI quencher
COc1cccc(C2c3[nH]c4ccccc4c3C[C@H]3C(=O)N(C4CC4)CC(=O)N23)c1 (stereo partly drawn)	63	3	-63	0	x
CCNC(=O)c1c(NC(=O)c2cc(-c3cc(C)cc(C)c3O)n[nH]2)sc2c1CCCC2	u	2	-73	x	i
CC1CN(c2oc(COc3ccc(Cl)cc3Cl)nc2C#N)CC(C)O1 (stereo not drawn)	81*	-1	-81	0	1%
CC1CCCCC1NC(=O)c1nn(C)c2c1CS(=O)(=O)c1ccccc1-2 (stereo not drawn)	78*	1	-78	0	1%
CCCCC(=O)Nc1cccc(NC(=O)c2ccccc2Br)c1	74*	-7	-74	1	6%
CC(C)Oc1cc(F)ccc1-c1cc(C(=O)NCCCn2ccnc2)[nH]n1	x	-2	x	x	x
CC1CCN(C(=O)C2CCC(CNS(=O)(=O)c3ccc4c(c3)C(C)(C)C(=O)N4C)CC2)CC1 (stereo not drawn)	x	-1	x	x	x
CCOc1ccc(NC(=O)CN2CCN(CC(=O)Nc3ccc(Cl)c(C(F)(F)F)c3)CC2)cc1	37	2	-37	0	1%
NS(=O)(=O)c1ccc(NC(=O)CSc2ccccc2)cc1	-21	3	21	0	x
Oc1ccc(/C=N/n2c(-c3ccco3)csc2=Nc2cccnc2)c(O)c1	35	-3	-35	0	x
CCc1ccc(NC(=O)C2CCCN(S(=O)(=O)c3ccc4[nH]c(=O)ccc4c3)C2)cc1 (stereo not drawn)	104*	3	-104	2	-3%
Cc1cccc(C(=O)NCC(=O)OCC(=O)NCCNC(=O)COC(=O)CNC(=O)c2cccc(C)c2)c1	-9	-1	9	1	x
CC(=O)NCCC1CCN(C(=O)c2cc(COc3ccc(C)nc3)on2)CC1	76*	5	-76	1	-6%
OC[C@@H]1CN(Cc2ccc(-c3ccccc3)cc2)C[C@H](n2cnc3c(Nc4ccccc4)ncnc32)O1	x	2	x	x	x
Cc1ccc2oc(-c3cccc(NC(=O)c4cc(-n5cnnc5)ccc4Cl)c3)nc2c1	76*	-3	-76	0	15%
Cc1ccc(S(=O)(=O)N2CCOCC2)cc1NC(=O)COC(=O)c1ccco1	x	-1	x	x	x
Cc1cc2oc(=O)cc(-c3ccccc3)c2c(C)c1-c1ccc(C(F)(F)F)cc1	u	-1	-74	27	-4%
NC(=O)N/N=C\c1cc(Br)ccc1O	-15	-2	15	6	x
Cc1c(C(=O)CN2CCCC(C)(C)C2)c2ccccc2n1C	76*	-3	-76	0	-1%
Cc1cc(SC(C)C(=O)Nc2ncc(Cl)cc2Cl)nc2ccccc12 (stereo not drawn)	72*	0	-72	0	-1%
CC(C)CNc1ncnc2c1sc1nc(N3CCOCC3)c3c(c12)CC(C)(C)OC3	12	-1	-12	3	x
Cc1sc(NC(=O)Cc2ccc3c(c2)OCO3)nc1-c1ccc2c(c1)CCN2C(=O)c1cccc(F)c1	77*	3	-77	0	-2%
CC1=NN(c2ccccc2)C(=O)/C1=C/C=C/c1ccccc1	-16	0	16	0	x
Cc1cc(C(=O)COC(=O)c2ccc(Cl)c(S(N)(=O)=O)c2)c(C)n1C1CC1	75*	-1	-75	3	2%
CCC(=O)Nc1ccc(C(=O)CSc2nnc(-c3ccccc3F)n2C2CC2)cc1	48	0	-48	0	x
SMILES	SR-BI DiI inh	Rin1-Abl PPI inh	SR-BI uptake up	GRK2 aptamer HTS	DiI quencher
CCn1c(=O)c(C(=O)NNC(=O)c2ccc(Cl)cc2Cl)c(O)c2ccccc21	-2	0	2	1	x
COc1ccc(CN2CCN(CC=C(C)C)C(CCO)C2)cc1Cn1cncn1 (stereo not drawn)	-4	2	4	1	x
Cc1ccccc1C(=O)N1CCc2cc(-c3nc(NC(=O)Cc4ccc5c(c4)OCO5)sc3C)ccc21	66	-8	-66	0	-2%
CC(C)Nc1ncnc2c1ncn2[C@H]1CN(CCN2CCOCC2)C[C@@H](CO)O1	x	3	x	x	x
COCc1cc(=O)oc2cc(NC(=O)c3ccc(C(C)(C)C)cc3)ccc12	u	3	-71	1	3%
O=C(CCCNC(=O)c1ccc(Cl)cc1)Nc1ncccc1O	-1	1	1	0	x
CC1(C)CC(=O)C=C(c2ccc(-c3cccc4c3sc3ccccc34)cc2)C1=O	x	0	x	x	x
CSc1ccccc1OCc1cc(C(=O)N(C)Cc2c(C)n[nH]c2C)no1	78*	0	-78	0	-4%
Cc1[nH]c2ccccc2c1/C=N/NC(=O)c1cccc([N+](=O)[O-])c1	58	1	-58	0	x
Cc1cc2oc(=O)cc(CN3CCN(C/C=C/c4ccccc4)CC3)c2cc1O	76*	-6	-76	1	-7%
CC[C@H](C)[C@H](NC(=O)c1ccc(Cl)cc1)C(=O)OCC(=O)c1ccc2c(c1)NC(=O)CO2	86*	2	-86	7	2%
N#Cc1ccc(C(=O)N2CCC3CC2c2cc(-c4ccc(F)cc4)ccc23)cc1 (stereo not drawn)	36	-4	-36	x	-3%
Cc1ccc(F)c(S(=O)(=O)NC(=O)C2(C)CCN2C(=O)c2ccc(C(F)(F)F)nc2C)c1 (stereo not drawn)	x	1	x	x	x
CCOCCCNCC(=O)NCC1CCCCC1	-7	5	7	3	x
COc1cc2ccccc2cc1C(=O)OCC(=O)N(C)c1c(N)n(Cc2ccccc2)c(=O)[nH]c1=O	40	-4	-40	5	x
CC(=O)Nc1ccc2c(c1)C(N1CC3CCC(CC3)C1)c1ccccc1-2 (stereo not drawn)	39	-2	-39	x	x
Cc1cc2cc(CNC(=O)c3cccs3)ccc2n1C	6	-3	-6	40	x
Cc1ccccc1Nc1nc(N)nc(COC(=O)[C@@H](NC(=O)c2c(F)cccc2F)C(C)C)n1	51	-7	-51	0	x
O=C(Nc1ccc(Cl)c(S(=O)(=O)N2CCOCC2)c1)c1ccc2c(c1)OCO2	59	0	-59	0	x
CC(O)(Cc1ccccn1)Cc1ccccn1	-12	0	12	x	x
O=C(CCc1nc2ccccc2c(=O)[nH]1)NCC(=O)Nc1ccc(F)c(F)c1	-14	1	14	0	x
CC1Cc2ccccc2N1C(=O)Cn1nnc(-c2ccccc2NC(=O)C2CCC2)n1 (stereo not drawn)	79*	0	-79	2	15%
Cc1ccc(S(=O)(=O)N2CCC(C(=O)NNC(=O)c3cccnc3)CC2)cc1	-4	-4	4	0	-1%
